Assay results as given in ChEMBL document CHEMBL4229353, “Synthesis and antiviral evaluation of cyclopentyl nucleoside phosphonates” (Eur J Med Chem, 2018).

Experiments:
[1] = system: Human alphaherpesvirus 3; experiment: Antiviral activity against thymidine kinase deficient Varicella-Zoster virus 07-1 infected in HEL cells assessed as inhibition of plaque formation measured after 5 days post infection; assay type: functional, organism-based; conditions: Human alphaherpesvirus 3, 07-1, HEL, 120 h
How it was run: (§1)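 Confluent HEL fibroblast monolayers in 96-well plates were inoculated with 20 PFU of VZV (Oka or TK– strain 07-1). After 2 h adsorption, the inoculum was removed and cultures were incubated with varying compound concentrations. Plaque formation was recorded at 5 days post-infection.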

[2] = system: Human alphaherpesvirus 1; experiment: Antiviral activity against thymidine kinase-deficient ACV-resistant Herpes simplex virus 1 KOS infected in HEL cells assessed as […] measured after 2 to 3 days post infection; assay type: functional, organism-based; conditions: Human alphaherpesvirus 1, KOS
How it was run: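 Confluent HEL fibroblast monolayers in 96-well plates were inoculated with 100 CCID50 of HSV-1 (KOS or TK-deficient ACV-resistant KOS). After 2 h adsorption, the inoculum was removed and cells were incubated with varying compound concentrations. Virus-induced cytopathicity was recorded at 2-3 days post-infection.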

[3] = Cytostatic activity against HEL cells after 3 days by Coulter counting method; assay type: cell-based; conditions: human
How it was run: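 HEL cells were seeded at 5 x 10^3 cells/well and left to proliferate for 24 h. Medium with graded compound concentrations was then added, followed by 3 days at 37 °C. Cells were counted with a Coulter counter. CC50, the concentration halving proliferation relative to untreated controls, was read from plots of cell number (% of control) versus concentration.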

[4] = Cytotoxicity against HEL cells assessed as alteration in cell morphology after 3 days by microscopic analysis; assay type: cell-based; conditions: human
How it was run: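 Uninfected HEL cell cultures were exposed to graded compound concentrations. MCC is the lowest concentration producing a microscopically detectable alteration of cell morphology.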

[5] = system: Human alphaherpesvirus 3; experiment: Antiviral activity against thymidine kinase expressing Varicella-Zoster virus Oka infected in HEL cells assessed as inhibition of plaque formation measured after 5 days post infection; assay type: functional, organism-based; conditions: Human alphaherpesvirus 3, strain Oka vaccine, 120 h; how it was run: as §1
[6] = system: Human alphaherpesvirus 2; experiment: Antiviral activity against Herpes simplex virus 2 G infected in HEL cells assessed as […] measured after 2 to 3 days post infection; assay type: functional, organism-based; conditions: Human alphaherpesvirus 2, strain G
How it was run: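 Confluent HEL fibroblast monolayers were infected with 100 CCID50 of virus, and the inoculum was removed after 2 h adsorption. Cells were then cultured with serial compound concentrations. Virus-induced cytopathicity was scored at 2-3 days (HSV) or 6-7 days (HCMV) post-infection.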

Structure (SMILES)	EC50 [1] [µM]	EC50 [2] [µM]	CC50 at 72 h [3] [µM]	MCC at 72 h [4] [µM]	EC50 [5] [µM]	EC50 [6] [µM]
CC(C)OC(=O)[C@H](C)NP(=O)(CO[C@@H]1C[C@@H](O)[C@H](n2cnc3c(=O)[nH]c(N)nc32)C1)N[C@@H](C)C(=O)OC(C)C	> 175	> 175	> 175	> 175	66.6	> 175
Cc1cn([C@@H]2C[C@H](OCP(=O)(O)O)C[C@H]2O)c(=O)[nH]c1=O	> 247	> 247		> 247	> 247	> 247
Nc1ncnc2c1ncn2[C@@H]1C[C@H](OCP(=O)(O)O)[C@@H](O)C1	79	> 303		> 303	258	> 303
Nc1ncnc2c1ncn2[C@@H]1C[C@H](OCP(=O)(O)O)C[C@H]1O	> 303	161		> 303	> 303	132
Nc1ccn(C[C@@H](CO)OCP(=O)(O)O)c(=O)n1 [CIDOFOVIR]			> 358	> 358		2.27
Nc1nc2c(ncn2[C@@H]2C[C@H](OCP(=O)(O)O)C[C@H]2O)c(=O)[nH]1	8.83	99	> 289	> 289	5.35	57.9
CC(C)OC(=O)[C@H](C)NP(=O)(CO[C@H]1C[C@@H](n2cnc3c(=O)[nH]c(N)nc32)C[C@@H]1O)N[C@@H](C)C(=O)OC(C)C	29.8	35	> 175	> 175	35	85.5
Nc1nc2c(ncn2COCCO)c(=O)[nH]1 [ACYCLOVIR]	14.1	> 88	> 444	> 444	3.37	0.29
Nc1nc2c(ncn2[C@@H]2C[C@H](OCP(=O)(O)O)[C@@H](O)C2)c(=O)[nH]1	8.38	14.1	> 289	> 289	17.1	33.9
Nc1ccn([C@@H]2C[C@H](OCP(=O)(O)O)C[C@H]2O)c(=O)n1	> 327	> 327		> 327	> 327	> 327
Nc1nc2c(ncn2COC(CO)CO)c(=O)[nH]1 [GANCICLOVIR]		3.91	> 391	> 391		0.019
O=c1[nH]c(=O)n([C@H]2C[C@H](O)[C@@H](CO)O2)cc1/C=C/Br [BRIVUDINE]	3.39	> 30	> 300	> 300	0.021	> 30
Nc1ccn([C@@H]2C[C@H](OCP(=O)(O)O)[C@@H](O)C2)c(=O)n1	> 327	> 327		> 327	> 327	> 327
Cc1cn([C@@H]2C[C@H](OCP(=O)(O)O)[C@@H](O)C2)c(=O)[nH]c1=O	5.73	9.89	69.4	> 247	23.1	92.3
